CHO parental Ca: counter-screen: ATP calcium response change in parental CHO cells; parental CHO-K1, ATP-induced calcium, Fluo-8 fluorescence; inhibition, % at 5.6 µM; 330,000 tested, 0.63% active; AID 463079;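 active = inhibition above that plate's mean sample inhibition plus 3 SD, cut at about 26% in these data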
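Measured by: calcium-sensitive Fluo-8 fluorescence / Test system: CHO parental line / Controls: ATP-challenged DMSO wells low, unchallenged DMSO wells high / Measure: % inhibition / Compound: single nominal dose of 5.6 µM per compound / Replicates: single well per compound, no replicates / Reagent: ATP as calcium-mobilizing challenge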
TRPN1 ag: agonists of zebrafish TRPN1 channel; HEK293 zebrafish TRPN1-YFP, Fluo-8 calcium fluorescence; 100% = response to 87 µM carbachol; activation, % at 3 µM; 220,000 tested, 0.18% active; AID 1424;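 active = activation above its plate's cutoff, the mean activation of test wells on that plate plus 3 SD, cut at about 19% in these data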
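Material – zebrafish TRPN1-YFP in HEK293 cells · Doses – 3 µM single point · Schedule – dye 1 h 37 °C plus 30 min RT · Signal – Fluo-8 calcium fluorescence, excitation 470-495 nm, emission 515-575 nm · Read-out – % activation versus carbachol response · Control set – carbachol high, DMSO low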
TRPML3 agonist: activates the human TRPML3 channel | Q8TDD5 | HEK293 TRPML3-YFP, Fluo-8 calcium fluorescence; 100% = the carbachol control signal | activation, % at 3 µM | 220,000 tested, 0.29% active;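 active = activation above its plate's cutoff, the mean activation of the plate's test wells plus 3 SD, cut at about 12% in these data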
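Test system: HEK293 cells stably carrying human TRPML3-YFP; Doses: single dose, 3 µM final nominal compound, 0.3% DMSO final; Schedule: dye loading 1 h 37 °C then 30 min ambient, 125 s read; Technique: Fluo-8 calcium fluorescence; Benchmarks: high control carbachol 87 µM, low control DMSO.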
OX1R antag-1: antagonists of human orexin 1 receptor | O43613 | CHO/OX1R cells, Fluo-8 calcium fluorescence, orexin A | inhibition, % at 5 µM | 330,000 tested, 0.43% active;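 active = inhibition above its plate's threshold, mean inhibition of all tested compounds on the plate plus 3 SD, cut at about 37% in these data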
Target sequence (O43613 whole entry, looked up): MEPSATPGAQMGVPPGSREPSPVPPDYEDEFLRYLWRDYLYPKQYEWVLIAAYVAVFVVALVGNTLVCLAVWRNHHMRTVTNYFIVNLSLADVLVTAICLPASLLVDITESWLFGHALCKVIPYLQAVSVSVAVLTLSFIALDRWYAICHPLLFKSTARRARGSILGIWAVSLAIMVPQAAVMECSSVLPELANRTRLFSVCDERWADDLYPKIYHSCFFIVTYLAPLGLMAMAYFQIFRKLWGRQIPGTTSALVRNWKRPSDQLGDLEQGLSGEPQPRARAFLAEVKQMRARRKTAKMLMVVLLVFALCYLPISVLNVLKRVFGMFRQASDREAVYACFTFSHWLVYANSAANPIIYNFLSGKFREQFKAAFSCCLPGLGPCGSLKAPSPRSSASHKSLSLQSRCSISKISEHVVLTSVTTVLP
GPR7 antag: blocks human GPR7 receptor signaling; inhibition, % at 4.4 µM; P48145; 290,000 tested, 1.1% active; AID 1861; GPR7-expressing cells, fluorescence antagonist assay; in the data active = inhibition above about 16%, passing the limit was not always enough;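 also: cells stimulated with the agonist NPW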
Target sequence (P48145 whole entry, looked up): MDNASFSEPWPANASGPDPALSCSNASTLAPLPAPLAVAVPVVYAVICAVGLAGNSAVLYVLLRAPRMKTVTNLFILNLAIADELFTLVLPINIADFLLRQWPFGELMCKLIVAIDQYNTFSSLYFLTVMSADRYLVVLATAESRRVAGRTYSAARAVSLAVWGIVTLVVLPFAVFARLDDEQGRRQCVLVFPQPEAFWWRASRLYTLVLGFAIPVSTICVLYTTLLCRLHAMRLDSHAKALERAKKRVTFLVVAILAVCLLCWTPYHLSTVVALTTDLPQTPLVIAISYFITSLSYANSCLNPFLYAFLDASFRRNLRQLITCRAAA
OX1R antag-2: blocks the human orexin 1 receptor; 330,000 tested, 1.8% active; O43613; AID 485270; inhibition, % at 6.6 µM; OX1R-expressing cells, FRET antagonist read-out; in the data active = inhibition mostly above about 38%, no sharp cut-off; inactive = mostly below about 40%
GPR7 antag cf: human GPR7 antagonism, confirmation assay. shares compounds with GPR7 antag. GPR7-expressing cells, calcium fluorescence antagonist mode. inhibition, % at 4.4 µM. 2,400 tested, 52% active; in the data active = inhibition above about 24%;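 also: stimulated with the GPR7 agonist NPW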
MCHR1 antag: counter-screen for GPR7 antagonists: antagonists of human MCHR1; shares compounds with GPR7 antag; MCHR1-expressing cells, fluorescence antagonist assay; 2,400 tested, 62% active; AID 2148; inhibition, % at 4.4 µM; in the data active = inhibition above about 22%
OX1R Fluo8 conf: OX1R (human) antagonism, confirmed | shares compounds with OX1R antag-1 | AID 492963 | CHO/OX1R cells, orexin A calcium Fluo-8 fluorescence | 1,100 tested, 38% active | inhibition, % at 5 µM; in the data active = inhibition above about 29%
CHO Ca counter: counter-screen for OX1R antagonists: effect in parental CHO cells | shares compounds with OX1R antag-1 | parental CHO-K1, ATP-induced calcium, Fluo-8 fluorescence | inhibition, % at 5.6 µM | 1,100 tested, 9.3% active | AID 492965;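 active = inhibition above a per-plate limit, the mean inhibition of that plate's test compounds plus 3 SD, cut at about 25% in these data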
OX1R HTRF conf: OX1R (human) antagonism, HTRF confirmed | shares compounds with OX1R antag-2 | OX1R-expressing cells, HTRF antagonist assay | inhibition, % at 6.6 µM | 1,800 tested, 49% active | AID 492964; in the data active = inhibition above about 55%;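 also: CHO cells expressing OX1R stimulated with orexin A at about EC80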
CHO-K1 HTRF cnt: signal in parental CHO-K1 cells, OX1R antagonist counter-screen; shares compounds with OX1R antag-2; HTRF counterscreen; inhibition, % at 6.6 µM; 1,800 tested, 48% active; AID 493232; in the data active = inhibition above about 17%
A number is an active result; n = inactive; x = not tested or not shown. This is a sample that favours compounds with a hit; in the whole collection about 3.2% have one here.

SMILES	CHO parental Ca	TRPN1 ag	TRPML3 agonist	OX1R antag-1	GPR7 antag	OX1R antag-2	GPR7 antag cf	MCHR1 antag	OX1R Fluo8 conf	CHO Ca counter	others
CCN(c1ccc(OC)cc1)S(=O)(=O)c1cc(-c2cc(C)no2)ccc1C(C)C	n	x	x	n	n	n	x	x	n	n
COc1cccc(CNC(=O)c2ccc(OCC(=O)N3CCOCC3)c(OC)c2)c1	n	x	x	n	x	n	x	x	x	x
CN(C)C(=O)c1cc2cc([N+](=O)[O-])ccc2s1	n	n	n	n	26	120	n	n	x	x	OX1R HTRF conf=n;CHO-K1 HTRF cnt=33
Nc1c(C(=O)O)ccc2c1C(=O)c1ccccc1C2=O	n	n	n	n	23	107	n	n	x	x	OX1R HTRF conf=n;CHO-K1 HTRF cnt=29
COc1ccc(OCc2n(CC(=O)OC3CC(C)CCC3C(C)C)c3ccccc3[n+]2C)cc1 (stereo unspecified)	n	n	n	40	71	n	62	84	47	n
C=CCNC(=O)c1ccc([N+](=O)[O-])c(Cl)c1	n	n	n	n	n	n	x	x	x	x
CCOc1ncccc1C(=O)Nc1ccc(S(=O)(=O)N2CC(C)CC(C)C2)cc1 (stereo unspecified)	n	x	x	n	x	n	x	x	x	x
CCn1c2ccccc2c2cc(NC(=O)c3cccc(OC)c3)ccc21	n	n	n	97.0	n	103.8	x	x	97.3	n	OX1R HTRF conf=102.6;CHO-K1 HTRF cnt=n
CCOc1ncccc1C(=O)NCC1COc2ccccc2O1 (stereo unspecified)	n	n	n	n	n	80.8	x	x	n	n	OX1R HTRF conf=69.5;CHO-K1 HTRF cnt=n
CN(C)c1ccc(/C=N/NC(=O)C(=O)/C=C2\NC3(CCCC3)Cc3ccccc32)cc1	n	n	n	n	n	n	x	x	x	x
O=C(CSCc1ccc(Cl)cc1)N/N=C/c1ccc(OCC(=O)Nc2ccccc2)cc1	n	n	n	n	n	n	x	x	n	n
O=C(C1CCN(c2ncnc3c2nc2n3CCCCC2)CC1)N1CCN(c2cccc(Cl)c2)CC1	n	x	x	n	n	n	x	x	n	n
COC(=O)c1ccc(NC(=O)Nc2ccc(F)cc2)cc1	n	n	n	n	n	n	x	x	x	x
CCOC(=O)N1CCC(NC(=S)Nc2ccc3nc(N4CCN(CC)CC4)cc(C)c3c2)CC1	n	n	n	n	n	n	x	x	x	x
COCCNC(=O)c1cccc(NC(=O)C2=C(C)OCCS2)c1	n	x	x	n	n	n	x	x	x	x
CCN(c1ccccc1)S(=O)(=O)c1ccc(Oc2ccc(C(C)=O)cc2OC)nc1	n	x	x	n	x	n	x	x	x	x
O=C(CSc1n[nH]c(=O)[nH]c1=O)c1ccc([N+](=O)[O-])cc1	n	n	n	n	26	134	n	n	x	x	OX1R HTRF conf=56;CHO-K1 HTRF cnt=80
Cn1ncc(N=Cc2c(O)ccc3ccccc23)c1C(=O)Nc1cccc(Cl)c1	n	n	n	n	n	n	x	x	x	x
COc1cc(Cl)c(C)cc1NC(=O)c1cccc(OC)c1OC	n	n	n	n	n	69.6	x	x	n	n	OX1R HTRF conf=81.7;CHO-K1 HTRF cnt=n
CCOC(=O)c1cc2[nH]c3ccccc3c2[n+](-c2ccc([N+](=O)[O-])cc2)c1C	n	n	n	n	23	114	n	n	x	x	OX1R HTRF conf=n;CHO-K1 HTRF cnt=75
COc1ccc(CC(=O)NNC(=O)CSc2nc(C)c(C)c(=O)[nH]2)cc1	n	n	n	n	n	n	x	x	x	x
O=C(CSCc1ccccc1)NNc1c(F)c(F)cc(F)c1F	n	x	x	n	n	n	x	x	x	x
CC(C)CN(C(=O)COC(=O)c1ccccn1)c1c(N)n(Cc2ccccc2)c(=O)[nH]c1=O	n	x	x	n	x	n	x	x	x	x
COCCN=c1scc(-c2ccco2)n1/N=C/c1ccc(O)c(O)c1O	n	n	n	n	n	n	x	x	x	x
O=C(Cn1ncc(Cl)c(Cl)c1=O)c1ccc(Cl)cc1	n	n	n	n	n	n	x	x	43	31
SMILES	CHO parental Ca	TRPN1 ag	TRPML3 agonist	OX1R antag-1	GPR7 antag	OX1R antag-2	GPR7 antag cf	MCHR1 antag	OX1R Fluo8 conf	CHO Ca counter	others
CCOC(=O)CN1C(=O)C(CC)Oc2ccc(Cl)cc21 (stereo unspecified)	n	n	n	n	n	n	x	x	x	x
COc1ccc(C/C(=N\OC(C)=O)c2ccc(OC)cc2)cc1	n	x	x	n	40	n	n	n	x	x
C=C(C)COc1ccc(-c2[nH]ncc2-c2ccccc2OC)c(O)c1	n	n	n	n	n	n	x	x	n	n
CCOc1ccc(NC2=C(Cl)C(=O)N(Cc3ccccc3)C2=O)cc1	n	n	n	51	74	n	99	64	n	n
CC(c1ccco1)N(C(=O)c1ccccc1NS(=O)(=O)c1ccc(Cl)c([N+](=O)[O-])c1)c1ccccn1 (stereo unspecified)	n	n	n	n	24	98	n	31	x	x	OX1R HTRF conf=n;CHO-K1 HTRF cnt=n
COC(=O)c1cc2ccccn2c2c(C(=O)OC)c(C(=O)OC)cc1-2	n	n	n	n	31	94	n	22	x	x	OX1R HTRF conf=n;CHO-K1 HTRF cnt=25
Cc1c(NC(=O)Cn2[nH]c(=O)c3ccccc3c2=O)c(=O)n(-c2ccccc2)n1C	n	n	n	n	n	n	x	x	x	x
Cc1cc(N2CCN(c3ccc(F)cc3)CC2)nc(-c2ccccc2)n1	n	n	n	n	n	n	x	x	n	n
COc1ccc(-c2cc(=O)c3ccccc3s2)cc1	n	n	n	n	35	83	n	27	x	x	OX1R HTRF conf=85;CHO-K1 HTRF cnt=n
O=C(NCc1ccc(F)cc1)C1CCCN1S(=O)(=O)c1ccccc1C(F)(F)F (stereo unspecified)	n	x	x	n	x	n	x	x	x	x
CCOc1ccccc1NC(=O)c1cc(S(=O)(=O)NCc2ccco2)ccc1F	n	x	x	40	24	n	n	n	n	n
CSCCC(NC(=O)COc1ccccc1)C(=O)N1CCCC(C)C1 (stereo unspecified)	n	x	x	n	n	n	x	x	x	x
CCn1c(SCC(=O)Nc2ccc3c(c2)c2ccccc2n3CC)nnc1-c1cnccn1	n	n	n	90.6	n	89.4	x	x	67.6	n	OX1R HTRF conf=92.1;CHO-K1 HTRF cnt=n
Fc1ccc(-c2cc(C(F)(F)C(F)F)[nH]n2)cc1	n	n	n	n	42	n	64	63	37	n
O=C(CNc1cc(S(=O)(=O)N2CCOCC2)ccc1NCC1CCCO1)Nc1ccc(C(F)(F)F)cc1 (stereo unspecified)	n	x	x	n	x	n	x	x	x	x
Cc1cc(NC(=O)Cc2ccccc2)nc2c1c(=O)oc1ccccc12	n	n	n	n	n	n	x	x	x	x

Source: PubChem BioAssay
